Laboratory results from ChEMBL document CHEMBL1255381, “Golgicide A reveals essential roles for GBF1 in Golgi assembly and function” (Nat Chem Biol, 2009).
The source made the active and inactive calls. The rule behind the calls is not given here.

Tests used:
Vero [1] = assay: Induction of depolymerization of actin microfilaments in african green monkey Vero cells at 25 uM after 30 mins by immunofluorescence method; assay type: functional, cell-based; details: Chlorocebus sabaeus
Vero [2] = assay: Effect on disruption of microtubules in african green monkey Vero cells at 5 ug/ml after 30 mins by immunofluorescence method; assay type: functional, cell-based; details: Chlorocebus sabaeus
Outline: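 They were then fixed and immunostained for microtubules, and microtubule morphology was judged by immunofluorescence microscopy against DMSO-treated cells.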

SMILES	Activity (Vero [1])	Activity (Vero [2])
C=C1[C@@H](C)[C@H]2[C@H](Cc3ccccc3)NC(=O)[C@]23OC(=O)/C=C/[C@H](O)CCC[C@@H](C)C/C=C/[C@H]3[C@@H]1O	Active	–
COC(=O)Nc1nc2cc(C(=O)c3cccs3)ccc2[nH]1	–	Active
